Laboratory results published in article PMC12334575 (Nature Communications, 2025).

What was measured:
Format in all cases: cell-based, Candida auris
C. auris CBS10913 = experiment: Intracellular drug accumulation assay; settings: C. auris CBS10913, 20 µM, 10 min, 30 °C, PBS, silicone oil centrifugation, LC-MS
Outline: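 Yeast subcultured in SDB at 30 °C with shaking to mid-log (OD530 ≈ 0.6), washed twice in PBS and resuspended in PBS. Equilibrated 5 min at 30 °C, then test compound added to 20 µM final for 10 min. Cells spun at 13,000×g through pre-cooled silicone oil; intracellular compound quantified by LC-MS. Biological triplicates.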

C. auris CBS12775 = experiment: Checkerboard assay coniotin A with caspofungin; settings: refractory C. auris, checkerboard (Fig. 4a)
C. auris CBS 10913 = experiment: High-throughput screening of crude extracts and PFL fractions; settings: identified in active fractions of WAC11175, result in words
Outline: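 Primary screen: C. auris CBS 10913 colonies grown on YPD agar at 30 °C for 48 h, then suspended in RPMI 1640. 1 µL crude extract or fraction added to 49 µL culture in 384-well format, in duplicate. […] OD530 read after 48 h; hits defined as ≥75% growth inhibition versus untreated. For follow-up, producer strains were regrown on Bennett's agar at 30 °C for 7 days, extracts fractionated on C18, and DMSO-dissolved fractions retested in broth microdilution.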

Compound: CC[C@H](C)C[C@H](C)CCCCCCCCC(=O)N[C@H]1C[C@@H](O)[C@@H](NCCN)NC(=O)[C@@H]2[C@@H](O)CCN2C(=O)[C@H]([C@H](O)CCN)NC(=O)[C@H]([C@H](O)[C@@H](O)c2ccc(O)cc2)NC(=O)[C@@H]2C[C@@H](O)CN2C(=O)[C@H]([C@@H](C)O)NC1=O [Caspofungin]
- Intracellular accumulation (C. auris CBS10913): measurable accumulation
- MIC of caspofungin in the presence of coniotin A (C. auris CBS12775): 2 µg/mL

Compound: enniatin A1
- Activity against C. auris (C. auris CBS 10913): significant activity

Compound: enniatin B1
- Activity against C. auris (C. auris CBS 10913): significant activity
